Source: ChEMBL document CHEMBL4513216, “Probing the Open Global Health Chemical Diversity Library for Multistage-Active Starting Points for Next-Generation Antimalarials” (ACS Infect Dis, 2020)

test: Toxicity liver stage against HepG2, at 10uM; format: cell-based; design: test concentration 10 uM, cell line HepG2-A16-CD81EGFP; conditions: human, HepG2-A16-CD81EGFP cells; read-out: INHIBITION
How it was run: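 Uninfected HepG2-A16-CD81EGFP cells, 3 × 10^3 per well, 1536-well, plated on prespotted compound at 10 μM final, parasite-free screening media added to match infected plates; puromycin 10 μM positive, DMSO 0.5% negative; run in parallel with 48 h PbLuc assay at 37 °C, 5% CO2; viability by CellTiter-Glo luminescence, normalized to controls.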

| SMILES | cytotoxicity at 10 µM |
| --- | --- |
| COCCn1c(-c2cccc(OC)c2)cnc1NC(=O)NCC(C)C | 11.4% |
| Cn1cc(-c2nnc3sc(C4CCC4)nn23)cn1 | -13% |
| CSCCC(Nc1nc(C)cc(C)n1)C(=O)NCC1CCOCC1 (stereo unspecified) | -3.45% |
| COCCN(Cc1ccoc1)C(=O)c1ccc(Cl)s1 | 12.3% |
| CCSc1ccccc1C(=O)N(CCOC)Cc1ccoc1 | 13.8% |
| CCS(=O)(=O)NCc1nc(C)cc(N2CCCC2)n1 | -0.714% |
| CN(C)C(=O)N1CC(=O)NCC12CCN(C(=O)c1ccco1)C2 (stereo unspecified) | -0.125% |
| O=C1CC2(CCCCN2C(=O)c2ccoc2)CN1Cc1ccccc1 (stereo unspecified) | 6.35% |
| C[C@@H]1C[C@H]2CN(S(=O)(=O)c3ccc(F)cc3)C[C@H]2O1 | 3.26% |
| CC(C)n1cnc(C2CN(C)c3ccc(C(=O)NC4CCCC4)cc32)n1 (stereo unspecified) | 10.4% |
| O=C1[C@@H]2CCN(Cc3ccc(F)cc3)C[C@@H]2OCCN1c1cccnc1 | 8.82% |
| CN1CC[C@]2(CN(Cc3cccs3)C[C@H]2c2ccccc2)C1=O | 9.82% |
| CCO[C@@H]1CCN(c2ccc(C)nn2)[C@@H]1Cc1cnn(C)c1 | 2.2% |
| COCC1CC2(CCNCC2)CN1c1ncccn1 (stereo unspecified) | 7.51% |
| COc1ccc(C2CC(=O)Nc3nc(N4CCOCC4)sc32)cc1 (stereo unspecified) | 10.8% |
| Cc1cc(C)n(CCNCc2cc(-c3ccc(Cl)cc3)c[nH]c2=O)n1 | -2.38% |
| CC(C)C(=O)N1CCCC(Cc2ccccn2)C1 (stereo unspecified) | -5.3% |
| Cc1n[nH]c(C)c1-c1nccnc1CC1CCNC1 (stereo unspecified) | -4.96% |
| Cc1n[nH]c(C)c1S(=O)(=O)N1CCC(Oc2cnccn2)CC1 | 3.15% |
| Cc1nc(-c2ccccc2C(=O)O)cc(C2CCN(C(C)C)C2)n1 (stereo unspecified) | -13.1% |
| COCCNC(=O)c1cc(C2CC2)nc2onc(C3CCNC3)c12 (stereo unspecified) | 7.55% |
| CCOc1cccc(CNC(=O)NC2CC=CC2)c1OC(F)F | -49.1% |
| Cc1ccc(Cl)c(NC(=O)NC2(C)CCOC2)c1 (stereo unspecified) | -46.7% |

| SMILES | cytotoxicity at 10 µM |
| --- | --- |
| Cc1ccc(NC2CCN(C(=O)CCC3CCCO3)CC2)nn1 (stereo unspecified) | -1.2% |
| CS(=O)(=O)CCn1ccc(NC(=O)Cc2ccccc2Cl)n1 | 13.6% |
| CCOc1ccc(CN(C)C(=O)c2nc(N3CCCC3)ncc2Cl)cc1 | -33% |
| CCc1nc(C)c(C(C)N(C)CCOC)s1 (stereo unspecified) | -6.35% |
| COC1CCN(CCNC(=O)NCC(C)c2cccc(C)c2)CC1 (stereo unspecified) | -4.47% |
| CNC(=O)c1cccnc1N1CCN(C/C=C/c2ccccc2)CC1 | -9.23% |
| CN(C)c1ccccc1CN1CCC(N2CCCC2=O)CC1 | 5.02% |
| CC(=O)Nc1ccc(CNc2cccc(OCCF)c2)cc1 | -5.35% |
| CC(NC(=O)CCc1nc(C(C)(C)C)no1)c1nnc2n1CCC2 (stereo unspecified) | 12% |
| Cn1cc(N2CCC(NC(=O)c3ccccc3Cl)C2=O)cn1 (stereo unspecified) | 4.35% |
| O=S1(=O)CCN(c2nc(C3CC3)ns2)CC1 | 2.37% |
| CC(C)n1cc(CN2CCCN(C(=O)c3ccco3)CC2)cn1 | -2.27% |
| O=C(N1CCC(Oc2ccncc2)C1)C1(c2cccc(F)c2)CC1 (stereo unspecified) | -6.52% |
| Cc1nc2n(n1)CC(NCC(=O)NCCCOC(C)C)CC2 (stereo unspecified) | -5.03% |
| COc1ncccc1NC(=O)NC(C)(C)c1ncc(C)s1 | -9.44% |
| CN(C(=O)CN1CCCC1c1cnn(C)c1)C1(C#N)CCCCC1 (stereo unspecified) | 1.41% |
| CSC(C)C(=O)NS(=O)(=O)c1ccc(F)c(C(F)(F)F)c1 (stereo unspecified) | -6.52% |
| COc1cccc(NC(=O)N(CCC(F)(F)F)C[C@H](O)CO)c1 | -9.48% |
| CC(Cn1cccn1)NC(=O)NCCCN1CCc2ccccc21 (stereo unspecified) | -0.449% |
| Cc1cc(CN2CCN(C(=O)NCCCc3cn[nH]c3C)CC2)on1 | -13.2% |
| Cc1ncc(CN(C)CC(O)c2ccc(Br)cc2)s1 (stereo unspecified) | 7.12% |
| CCc1nc(C(=O)NCc2ccc(N3CCNC(=O)C3)c(F)c2)c[nH]1 | -7.12% |
| COc1ccccc1OCC(=O)NS(=O)(=O)c1ccccc1F | -18% |

| SMILES | cytotoxicity at 10 µM |
| --- | --- |
| Cc1noc(C)c1CNC(=O)N1CCC(C(O)c2ccccc2)CC1 (stereo unspecified) | -9.41% |
| COc1ccc(CCN2CCN(C(=O)c3scnc3C)CC2)cc1 | -8.31% |
| CNC(=O)COc1ccc(CNCc2ccc(F)cc2F)cc1 | -8.6% |
| COCC1CN(S(=O)(=O)c2cccs2)Cc2ncnn2C1 (stereo unspecified) | -120% |
| CS(=O)(=O)N1C[C@@H]2COC[C@]2(C(=O)NCCc2cccs2)C1 | -110% |
| CCCNc1ncc(CN2CCN(C)C(=O)C2C)cn1 (stereo unspecified) | 12.9% |
| O=C(NCCN1CCOC1=O)c1cnc(-c2cccnc2)nc1 | 0.611% |
| CSC(C)CCN1CCCn2nc(CNC(=O)C3CCC3)cc2C1 (stereo unspecified) | 0.812% |
| O=C(O)c1cc(-c2cc[nH]n2)cc(S(=O)(=O)N2CCCCCC2)c1 | -4.88% |
| COc1ccc(F)cc1NC(=O)NCC1(C)COC1 | 6.26% |
| CN(C)C(=O)NCC(=O)N1CCCC2(CCC(=O)N(CC3CC3)C2)C1 (stereo unspecified) | -8.38% |
| O=C(N[C@@H]1CCNC[C@H]1O)c1ccc(F)c(F)c1 | 5.79% |
| COCCN1CC(Nc2nc(C3CCCC3)nc3c2cnn3C)CC1=O (stereo unspecified) | -1.18% |
| Cc1ccc(CN2CCN(Cc3nccn3C)[C@H]3CS(=O)(=O)C[C@H]32)o1 | -3.65% |
| N[C@@H]1CC[C@@H](NC(=O)c2ccccc2OC(F)(F)C(F)F)C1 | -4.85% |
| COc1ccc(N2CCN(C[C@@H](C)CO)CC2=O)cc1 | 1.99% |
| CC(C)(C)c1ncc(S(C)(=O)=O)c(C2CCCNC2)n1 (stereo unspecified) | -12.7% |
| COc1cccc2ccc(CN3CCN(c4ccncc4)CC3)nc12 | -1.36% |
| CCn1c(CN(C)C)nnc1C1CCN(Cc2cccc(F)c2F)CC1 | 1.49% |
| CCCSCC(=O)N1CCCC(c2nccn2Cc2ccncc2)C1 (stereo unspecified) | 4.69% |
| COc1ccccc1C1CNC(=O)c2nc(-c3cn(C)nc3C)[nH]c2C1 (stereo unspecified) | -1.07% |
| CN(C)Cc1nnc(C2CCCN(Cc3ccc(Cl)s3)C2)n1C (stereo unspecified) | -11.1% |
| CCOCCOc1ccccc1C(=O)N1C[C@H](C2CC2)[C@@H](N)C1 | -0.332% |

| SMILES | cytotoxicity at 10 µM |
| --- | --- |
| CC(NCc1cc(O)c2cccc(F)c2n1)c1ccccc1O (stereo unspecified) | 4.28% |
| CCc1nnc(CNC(=O)CCCN2CCCCC2)s1 | -15.4% |
| COc1cccc(CN2CCN(Cc3ccc4nonc4c3)CC2=O)c1 | -1.98% |
| OC1CCN(C2CCN(Cc3cnc(-c4cccs4)nc3)CC2)CC1 | -9.77% |
| Cc1c(CNC(=O)C2CCCCCN2C)oc2ccccc12 (stereo unspecified) | 11.4% |
| CSCCCNC(=O)c1coc(Cn2cnc3ccccc32)n1 | -6.33% |
| CCC1CN(C(=O)c2ccc(=O)[nH]n2)CCC(=O)N1Cc1ccccc1 (stereo unspecified) | 10.4% |
| CCCNC(=O)c1cc(OC)c(OC)cc1N(C)S(C)(=O)=O | -5.18% |
| Cc1cc(=O)n(CC(=O)Nc2ccc(Cl)cc2)nc1C | -1.74% |
| Cc1ccccc1CN1CC[C@@]2(O)CCN(C(=O)C3CCC3)C[C@H]2C1 | 27.9% |
| OC1CCN(C2CCN(Cc3cccc(Cn4cccn4)c3)CC2)CC1 | -1.47% |
| CC(C)(C)n1cc(C2=CCN(CCNC(N)=O)CC2)cn1 | -3.51% |
| CN1CCC(N(CCc2ccccc2)C(=O)c2ccc(CO)cc2)CC1 | 1.63% |
| CNC(=O)CC1CCN(Cc2nc(-c3ccc(SC)cc3)oc2C)CC1 | -8.97% |
| Cc1nc(C)n(C2CCCN(C(=O)COc3ccccc3)C2)n1 (stereo unspecified) | -2.51% |
| Cc1ccccc1-n1c(C)cc(C(=O)N2CCn3c(C)nnc3C2)c1C | -8.51% |
| O=C(CCc1ccco1)Nc1cc(C(F)(F)F)c[nH]c1=O | 13.9% |
| CCC1CCCCN1Cc1nc2c(cnn2C)c(=O)[nH]1 (stereo unspecified) | -3.18% |
| COc1ccccc1C(=O)NS(=O)(=O)c1cccc(C#N)c1 | -6.52% |
| O=S(=O)(NCc1ccccc1Cn1cncn1)N1CCCCC1 | 2.6% |
| Cc1nn(C)c(Cl)c1C1CCCN1C(=O)c1cnccn1 (stereo unspecified) | -4.73% |
| CN(C)CC1CN(Cc2coc(-c3ccccc3Cl)n2)CCO1 (stereo unspecified) | -1.15% |
| O=C(c1cnc(C2CC2)s1)N1CCCCC1Cn1cccn1 (stereo unspecified) | 2.43% |

| SMILES | cytotoxicity at 10 µM |
| --- | --- |
| COc1ccccc1C(=O)N1CCCC1Cn1cc(C)cn1 (stereo unspecified) | -6.49% |
| COc1ccc(C)cc1CN1CCCC1Cn1nc(C)nc1C (stereo unspecified) | 6.57% |
| Cc1nc(NCc2cccc(F)c2)cc(C2CCNCC2)n1 | 2.79% |
| CN(C)C(=O)CN1C[C@H]2CN(Cc3cccc(F)c3)C(=O)[C@H]2C1 | -79.5% |
| COCCN1CCOCC12CCN(C(=O)Cc1cccs1)CC2 | 10.8% |
| Cn1nc(COc2cncnc2)c2c1CCN(Cc1ccccn1)C2 | 9.67% |
| Cn1nccc1C(=O)N1CC[C@]2(C[C@H](OCc3ccccn3)CO2)C1 | -80.6% |
| CC(=O)N1CCn2c(-c3cccc(F)c3)cnc2C12CCNCC2 | 4.98% |
| c1ccc(CN2CCCn3nnc(COc4ccccn4)c3C2)nc1 | 8.43% |
| COc1ncc(C2(O)CCN(Cc3cc(F)ccc3F)CC2)c(OC)n1 | -16.1% |
| COc1ccc(S(=O)(=O)NCC(N)c2ccccc2)c(C)c1 (stereo unspecified) | 0.0381% |
| O=C1C[C@H]2[C@@H](CCN2C(=O)Cc2cccs2)N1Cc1cccnc1 | 7.48% |
| COCC1CN(Cc2cnn(C)c2)Cc2nn(C)cc21 (stereo unspecified) | -82.8% |
| O=C(c1ccsc1)N1CCC2(CC1)COCCN(Cc1ccncc1)C2 | -89.6% |
| COCCN(C)C1COC2(CCN(Cc3ccccn3)CC2)C1 (stereo unspecified) | -73.4% |
| CN(C)c1ncc2c(n1)C1(CCN(Cc3ccccc3)C1)COC2 (stereo unspecified) | -5.07% |
| O=C1CC2(CCN(CC3CC3)C2)CN1c1ccc2c(c1)OCO2 (stereo unspecified) | -2.47% |
| O=C1CO[C@@H]2CN(C3CCOCC3)C[C@H]2N1Cc1cccc(F)c1 | -77% |
| CN1CCN(Cc2cn3c(n2)CN(C(=O)c2ccccn2)CC3)CC1 | -5.7% |
